In ChEMBL document CHEMBL1132695, “2-(diethylamino)thieno1,3ŏxazin-4-ones as stable inhibitors of human leukocyte elastase” (J Med Chem, 1999):

Tests used:
[1] = molecular target: T1, Neutrophil elastase (Homo sapiens) (UniProt P08246); assay: Kon was the acylation association equilibrium rate constant of a competitive inhibition of human leukocyte elastase(HLE).
T1 sequence (whole entry): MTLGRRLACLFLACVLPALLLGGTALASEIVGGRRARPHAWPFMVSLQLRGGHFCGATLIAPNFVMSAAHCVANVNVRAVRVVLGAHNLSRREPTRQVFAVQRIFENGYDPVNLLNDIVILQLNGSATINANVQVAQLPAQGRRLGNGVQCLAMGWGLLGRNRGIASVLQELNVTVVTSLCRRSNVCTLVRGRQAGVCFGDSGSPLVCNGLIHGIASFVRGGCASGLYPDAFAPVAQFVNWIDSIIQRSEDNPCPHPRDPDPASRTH
How it was run: (§1)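 Elastase purified from human leukocytes by affinity chromatography; enzyme stock diluted into 50 mM sodium phosphate, 500 mM NaCl, pH 7.8. Substrate Suc-Ala-Ala-Pro-Val-pNA at 100 μM final (1.3 Km); inhibitor in DMSO added to cuvette. Progress-curve method at 25 °C, at least five inhibitor concentrations for oxazinones (single 2 μM for thiazinones); curves fitted for kobs, giving Kd, Ki, kon (acylation) and koff (deacylation).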

[2] = The alkaline hydrolysis second order rate constant(K OH) of the compound; format: ADME
How it was run: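 Spectrophotometric hydrolysis in aqueous buffer pH 11.25 at 25 °C; loss of long-wavelength UV chromophore followed at 335 nm as first-order exponential decay. Compounds from DMSO stocks, final 15–20 μM, 5% DMSO final. Second-order rate constant kOH- calculated from first-order rates.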

[3] = The alkaline hydrolysis second order rate constant(K OH) taken as log K.
[4] = molecular target: T1, Neutrophil elastase (Homo sapiens); assay: Koff was the deacylation association equilibrium rate constant of a competitive inhibition human leukocyte elastase(HLE).; how it was run: as §1
[5] = molecular target: T2, Neutrophil elastase (Homo sapiens, UniProt P08246); assay: (§2) Inhibitory activity against human leukocyte elastase; how it was run: as §1
T2 sequence (P08246 whole entry): T1 sequence (whole entry)

[6] = molecular target: T2, Neutrophil elastase; assay: as §2; how it was run: as §1; remark: listed apart in the source
[7] = molecular target: T2, Neutrophil elastase; assay: as §2; how it was run: as §1; remark: listed apart in the source

k on [1] [M⁻¹ s⁻¹]	K [2] [M⁻¹ s⁻¹]	Log K [3]	k off [4] [s⁻¹]	Ki [5] [nM]	Ki [6] [nM]	Kd [5] [nM]	Ki [7] [nM]	Structure (SMILES)
10000	0.054	-1.27	0.00013	13	13.2	–	–	CCN(CC)c1nc2scc(C(C)C)c2c(=O)o1
140	0.073	-1.14	6.4e-05	450	447	5500	–	CCN(CC)c1nc2scc(C)c2c(=O)o1
990	0.038	-1.42	4.3e-05	44	43.7	–	–	CCN(CC)c1nc2sc3c(c2c(=O)o1)CCCCC3
9500	0.075	-1.13	5.5e-05	5.8	5.75	–	–	CCN(CC)c1nc2sc3ccccc3c2c(=O)o1
330	0.11	-0.95	4.3e-05	130	–	–	132	CCN(CC)c1nc2ccsc2c(=O)o1
2600	5.9	0.77	0.00079	310	302	–	–	CCN(CC)c1nc2ccccc2c(=O)o1
530	0.12	-0.91	0.00014	260	257	–	–	CCN(CC)c1nc2sccc2c(=O)o1
63	0.039	-1.41	1.3e-05	210	204	–	–	CCN(CC)c1nc2sc3c(c2c(=O)o1)C(C)CCC3 (stereo not drawn)
2500	0.032	-1.49	3.2e-05	13	12.6	–	–	CCN(CC)c1nc2sc3c(c2c(=O)o1)CCCC3
3600	0.094	-1.03	4.5e-05	13	12.6	–	–	CCN(CC)c1nc2sc3c(c2c(=O)o1)CCC3
4000	0.4	-0.4	0.00036	91	91.2	620	–	CCN(CC)c1nc2sc(C(N)=O)c(C)c2c(=O)o1
